According to ChEMBL document CHEMBL2429765 (J Med Chem, 2013):

Experiments:
in vitro = settings: human, liver microsomes
[1] = Oral bioavailability in rat; assay type: ADME, organism-based; settings: in vivo
[2] = Half life in rat; assay type: ADME, organism-based; settings: in vivo
[3] = Volume of distribution at steady state in rat; assay type: ADME, organism-based; settings: in vivo, read-out: Vdss
[4] = Plasma clearance in rat; assay type: ADME, organism-based
[5] = Partition coefficient of the compound at pH 7.4; assay type: physicochemical; settings: octanol/water
Outline: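 cLogD at pH 7.4 calculated with ACD pchbat version 9.3.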

SMILES	microsomal CLint at 0.5 h, 1 µM (in vitro) [µL/min/mg]	further results
N#Cc1cccc(-c2ccc3nnc(Cc4ccc5ncccc5c4)n3n2)c1	22.7	
CC(C)Nc1ccc2nnc([C@@H](C)c3c[nH]c4ncccc34)n2n1	25	
CCNc1ccc2nnc([C@@H](C)c3c[nH]c4ncccc34)n2n1	18	
CN(C)c1ccc2nnc(Cc3ccc4ncccc4c3)n2n1	35	
COc1ccc(-c2ccc3nnc([C@@H](C)c4ccc5ncccc5c4)n3n2)cc1F	281	
COc1ccc(-c2ccc3nnc([C@@H](C)c4ccc5ncccc5c4)n3n2)cc1C	304	
Cc1cccc(-c2ccc3nnc([C@@H](C)c4ccc5ncccc5c4)n3n2)c1	81.8	
C[C@@H](c1ccc2ncccc2c1)c1nnc2ccc(-c3cccc(C#N)c3)nn12	17.9	bioavailability [1]: 13%; half-life [2]: 4.8 h; Vd [3]: 4.9 L/kg; clearance [4]: 22 mL/min/kg; logD [5]: 2.8
C[C@@H](c1ccc2ncccc2c1)c1nnc2ccc(-c3ccc(S(C)(=O)=O)cc3)nn12	< 7.6	
C[C@@H](c1ccc2ncccc2c1)c1nnc2ccc(-c3ccc(N(C)C)nc3)nn12	232	
C[C@@H](c1ccc2ncccc2c1)n1nnc2ncc(-c3cnn(C)c3)nc21	< 7.6	
CC(C)Nc1ccc2nnc([C@@H](C)c3ccc4ncccc4c3)n2n1	20.2	
Cn1cc(-c2ccc3nnc(Cc4c[nH]c5ncccc45)n3n2)cn1	< 7.6	
C[C@@H](c1c[nH]c2ncccc12)c1nnc2ccc(-c3cnn(C)c3)nn12	< 7.6	
Fc1ccc(-c2ccc3nnc(Cc4ccc5ncccc5c4)n3n2)cc1F	13.4	

Second part, led by results:

microsomal CLint at 0.5 h, 1 µM (in vitro) [µL/min/mg]	SMILES	further results
28	C[C@@H](c1c[nH]c2ncccc12)c1nnc2ccc(-c3ccc(C#N)cc3)nn12	
< 7.6	C[C@@H](c1ccc2ncccc2c1)c1nnc2ccc(-c3cnn(C)c3)nn12	bioavailability [1]: 58%; half-life [2]: 1.9 h; Vd [3]: 3.5 L/kg; clearance [4]: 21 mL/min/kg; logD [5]: 2.05
< 7.6	Nc1ccc2nnc(Cc3ccc4ncccc4c3)n2n1	
13.4	C[C@@H](c1ccc2ncccc2c1)c1nnc2ccc(-c3ccc(F)c(F)c3)nn12	bioavailability [1]: 52%; half-life [2]: 3.6 h; Vd [3]: 3.6 L/kg; clearance [4]: 31 mL/min/kg; logD [5]: 3.07
12.1	C[C@@H](c1ccc2ncccc2c1)c1nnc2ccc(-c3ccc(C#N)cc3)nn12	
23.1	C[C@@H](c1ccc2ncccc2c1)c1nnc2ccc(-c3ccccc3C#N)nn12	
304	C[C@@H](c1ccc2ncccc2c1)c1nnc2ccc(-c3ccc4c(c3)OCCO4)nn12	
12.2	CNC(=O)c1ccc(-c2ccc3nnc([C@@H](C)c4ccc5ncccc5c4)n3n2)cc1	
10.4	CCS(=O)(=O)c1ccc(-c2ccc3nnc([C@@H](C)c4ccc5ncccc5c4)n3n2)cc1	
< 7.6	C[C@@H](c1ccc2ncccc2c1)n1nnc2ncc(-c3cnn(CCO)c3)nc21	
